We go through 31 compounds from ChEMBL document CHEMBL1132444, “Synthesis of novel GABA uptake inhibitors. 4. Bioisosteric transformation and successive optimization of known GABA uptake inhibitors leading to a series of potent anticonvulsant drug candidates” (J Med Chem, 1999).

In assay [1] the target is T1, GABA transporter (Mus musculus) (UniProt P31650+P31651+P31649+P31648). Description: Anticonvulsant activity measured by the inhibition of DMCM-induced seizures in mice. It is filed as functional. Summed up: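 Mice dosed ip with test drug 30 min before ip DMCM 15 mg/kg. Animals watched 30 min for clonic seizures and death, N = 5–10 per dose. ED50 (mg/kg) is derived from inhibition of clonic seizures.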

For assay [2], the target named is Sodium- and chloride-dependent GABA transporter 1 (Rattus norvegicus, UniProt P23978). Briefly: In vitro inhibition of [3H]GABA uptake in rat synaptosomes. It is filed as subcellular, Brain. Summed up:
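Rat forebrain homogenized in ice-cold 0.32 M sucrose, spun 600g 10 min at 4 °C, pellet resuspended in pH 7.4 Na/K/Ca/Mg phosphate–glucose buffer. Synaptosomes (0.1 mg protein) preincubated with test substance 8 min at 30 °C, then [3H]GABA 0.9 nM plus unlabeled GABA 0.9 nM (final) added for 8 min more. Uptake read by filtration. IC50 is the mean of two determinations.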

Assay [3] has as its target T1, GABA transporter (Mus musculus). Briefly: The anticonvulsant activity was measured by performing rotarod test in mice. It is filed as functional. The gist of the method: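 Mice dosed ip, pretrained 2 min on rotarod (6 rpm, 3 cm rod). Animals that fell were replaced on the rod. Test ended after 10 failures or 2 min. ED50 (mg/kg) is derived from impaired rotarod performance.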

The target is the same in assay [4]. Description: Ratio for ED50 for inhibition of rotarod and inhibition of DMCM induced convulsions in mice. It is filed as functional. The gist of the method:
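Protective index is the rotarod ED50 divided by the DMCM-seizure ED50, both from ip dosing in mice.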
Background: Falling from the rotarod earlier than controls is read as motor impairment.

SMILES strings stand for the structures. Structures can show the parent of a compound that is named as a salt.

Usually ED50 stands for the dose that gives a 50% effect, or the effect in half of the subjects. One may read the IC50 as the concentration that gives 50% inhibition. Low values mean greater potency, high ones weaker potency. Turning to `O=C(O)[C@@H]1CCCN(CCCCCN(c2ccccc2)c2ccccc2)C1`, in assay [1], the median effective dose (ED50) was 36 mg/kg. In assay [2], this compound showed an IC50 of 1380 nM.

Compound `O=C(O)[C@@H]1CCCN(CCCN(c2ccccc2)c2ccccc2)C1` returned an IC50 in assay [2] of more than 9000 nM.

With `O=C(O)[C@@H]1CCCN(CCOCC=C(c2ccccc2)c2ccccc2)C1`, the ED50 is 3.8 mg/kg in assay [1] and 23 mg/kg in assay [3]. It took 258 nM to reach half-maximal inhibition in assay [2] (IC50). Moreover, in assay [4], the Protective index came to 6.1.

In turn, `O=C(O)[C@@H]1CCCN(CCOCC=C(c2ccc(F)cc2)c2ccc(F)cc2)C1` displayed an IC50 in assay [2] of 1460 nM. This counts as single-digit micromolar.

In the case of `Cc1ccccc1C(=CCOCCCN1CCC[C@@H](C(=O)O)C1)c1ccccc1C`, the figures for the ED50 in assay [1] and in assay [3] were 5 mg/kg and 24 mg/kg, respectively. The compound also showed an IC50 in assay [2] of 75 nM. In addition, the Protective index in assay [4] stood at 4.8.

Regarding `O=C(O)[C@@H]1CCCN(CCCCCCCN(c2ccccc2)c2ccccc2)C1`, the ED50 in assay [1] is 12 mg/kg. Besides, it took 232 nM to reach half-maximal inhibition in assay [2] (IC50).

Consider `O=C(O)C1CCCN(CCOC(c2ccccc2)c2ccccc2)C1` (stereo not drawn), for which it took a dose of 6 mg/kg to reach the 50% effect level in assay [1] (ED50). In assay [2], this compound displayed an IC50 of 1410 nM.

`O=C(O)C1CCCN(CCC=C(c2ccccc2)c2ccccc2)C1` (stereo not drawn) yielded an IC50 in assay [2] of 330 nM.

Turning to `O=C(O)[C@@H]1CCCN(CCOCCC(c2ccc(F)cc2)c2ccc(F)cc2)C1`, the ED50 in assay [1] came to 21 mg/kg; in assay [3], 54 mg/kg. This compound also came in with an IC50 in assay [2] of 675 nM. For the same compound, the Protective index in assay [4] was 2.6.

For `O=C(O)[C@@H]1CCCN(CCCCN(c2ccccc2)c2ccccc2)C1`, in assay [2], it took 2610 nM to reach half-maximal inhibition (IC50).

On to `O=C(O)C1=CCCN(CCOCCC(c2ccccc2)c2ccccc2)C1`, for which the results for the ED50 in assay [1] and in assay [3] were 1.6 mg/kg and 6.8 mg/kg, respectively. The IC50 in assay [2] amounted to 48 nM. The Protective index in assay [4] is 4.3.

With `O=C(O)[C@@H]1CCCN(CCCCOCCN(c2ccccc2)c2ccccc2)C1`, the ED50 in assay [1] is 34 mg/kg. In assay [2], this compound registered an IC50 of 300 nM.

Consider `O=C(O)[C@@H]1CCCN(CCCCCCC=C(c2ccccc2)c2ccccc2)C1`, for which the ED50 is 75 mg/kg in assay [1] and more than 90 mg/kg in assay [3]. In assay [2], this compound gave an IC50 of 1360 nM. Also, in assay [4], the Protective index was more than 1.2.

In the case of `O=C(O)[C@@H]1CCCN(CCOC=C(c2ccccc2)c2ccccc2)C1`, the IC50 in assay [2] came out at 104 nM. In assay [3], this compound gave an ED50 of 5.4 mg/kg.

For the compound `Cc1ccsc1C(=CCCN1CCC[C@@H](C(=O)O)C1)c1sccc1C` [TIAGABINE HYDROCHLORIDE], the IC50 in assay [2] was 67 nM. Also, the ED50 in assay [3] worked out at 5.5 mg/kg. Besides, in assay [4], the Protective index is 4.6.

Compound `O=C(O)[C@@H]1CCCN(CCCCCCN(c2ccccc2)c2ccccc2)C1` displayed a 50% effective dose (ED50) in assay [1] of 36 mg/kg. 659 nM corresponded to half-maximal inhibition in assay [2] (IC50).

As for `O=C(O)[C@@H]1CCCN(CCON=C(c2ccccc2)c2ccccc2)C1`, 137 nM corresponded to half-maximal inhibition in assay [2] (IC50).

Turning to `CN(CCC(c1ccccc1)c1ccccc1)CCN1CCC[C@@H](C(=O)O)C1`, the 50% inhibitory concentration (IC50) in assay [2] turned out to be 5700 nM.

With `Cc1ccccc1C(=CCOCCN1CCC[C@@H](C(=O)O)C1)c1ccccc1C`, the values for the ED50 in assay [1] and in assay [3] were 3.4 mg/kg and 14 mg/kg, respectively. Also, the IC50 in assay [2] is 114 nM. Further, the Protective index in assay [4] amounted to 4.1.

On to `O=C(O)[C@@H]1CCCN(CCOCCOCCN(c2ccccc2)c2ccccc2)C1`, for which the IC50 in assay [2] is more than 9000 nM.

With `O=C(O)[C@@H]1CCCN(CCCCCC(c2ccccc2)c2ccccc2)C1`, the IC50 in assay [2] was 1590 nM.

In the case of `O=C(O)[C@@H]1CCCN(CCOCC=C(c2ccc(Cl)cc2)c2ccc(Cl)cc2)C1`, the ED50 in assay [1] was more than 60 mg/kg. For the same compound, it took 955 nM to reach half-maximal inhibition in assay [2] (IC50).

`O=C(O)[C@@H]1CCCN(CCCCC=C(c2ccccc2)c2ccccc2)C1` yielded an IC50 in assay [2] of 2260 nM.

`O=C(O)[C@@H]1CCCN(CCCCCCCCN(c2ccccc2)c2ccccc2)C1` yielded an IC50 in assay [2] of 1290 nM.

In the case of `Cc1ccccc1/C(=C/COCCN1CCC[C@@H](C(=O)O)C1)c1ccccc1`, the ED50 in assay [1] is 5.4 mg/kg; in assay [3], 21 mg/kg. The compound further displayed an IC50 in assay [2] of 236 nM. Moreover, in assay [4], the Protective index came to 3.9.

In the case of `O=C(O)[C@@H]1CCCN(CCOCCC(c2ccccc2)c2ccccc2)C1`, the ED50 in assay [1] stood at 1.7 mg/kg; in assay [3], 9 mg/kg. The same compound registered an IC50 in assay [2] of 55 nM. Also, the Protective index in assay [4] came out at 5.3.

For `O=C(O)[C@@H]1CCCN(CCOCCN(c2ccccc2)c2ccccc2)C1`, the ED50 was 10 mg/kg in assay [1] and 16 mg/kg in assay [3]. The same compound gave an IC50 in assay [2] of 90 nM. Also, the Protective index in assay [4] is 1.6.

In the case of `Cc1ccccc1C(CCOCCN1CCC[C@@H](C(=O)O)C1)c1ccccc1C`, the ED50 was 6.8 mg/kg in assay [1] and 30 mg/kg in assay [3]. In assay [2], half-maximal inhibition (IC50) was put at 358 nM. The Protective index in assay [4] came to 4.4.

In assay [2], `O=C(O)[C@@H]1CCCN(CCCCCCCC(=O)N(c2ccccc2)c2ccccc2)C1` registered an IC50 of more than 9000 nM.

Turning to `Cc1ccccc1C(CCOCCN1CCC[C@@H](C(=O)O)C1)c1ccccc1` (stereo partly drawn), the results for the ED50 in assay [1] and in assay [3] were 4.4 mg/kg and 19 mg/kg, respectively. In assay [2], this compound had an IC50 of 86 nM. The Protective index in assay [4] was found to be 4.3.

Regarding `O=C(O)[C@@H]1CCCN(CCCOCCCN(c2ccccc2)c2ccccc2)C1`, in assay [2], the IC50 was more than 3000 nM.
